Reference: ChEMBL document CHEMBL4373644, “Fungal natural alkaloid schizocommunin activates the aryl hydrocarbon receptor pathway” (Medchemcomm, 2019)

How the values were obtained:
[1] = target: T1, Aryl hydrocarbon receptor (Homo sapiens, UniProt P35869); experiment: Agonist activity at AhR in human HuH7 cells assessed as effect on ALDH3A1 expression at 0.5 uM after 24 hrs by q-RT-PCR analysis; type: cell-based
T1 sequence (P35869 whole entry): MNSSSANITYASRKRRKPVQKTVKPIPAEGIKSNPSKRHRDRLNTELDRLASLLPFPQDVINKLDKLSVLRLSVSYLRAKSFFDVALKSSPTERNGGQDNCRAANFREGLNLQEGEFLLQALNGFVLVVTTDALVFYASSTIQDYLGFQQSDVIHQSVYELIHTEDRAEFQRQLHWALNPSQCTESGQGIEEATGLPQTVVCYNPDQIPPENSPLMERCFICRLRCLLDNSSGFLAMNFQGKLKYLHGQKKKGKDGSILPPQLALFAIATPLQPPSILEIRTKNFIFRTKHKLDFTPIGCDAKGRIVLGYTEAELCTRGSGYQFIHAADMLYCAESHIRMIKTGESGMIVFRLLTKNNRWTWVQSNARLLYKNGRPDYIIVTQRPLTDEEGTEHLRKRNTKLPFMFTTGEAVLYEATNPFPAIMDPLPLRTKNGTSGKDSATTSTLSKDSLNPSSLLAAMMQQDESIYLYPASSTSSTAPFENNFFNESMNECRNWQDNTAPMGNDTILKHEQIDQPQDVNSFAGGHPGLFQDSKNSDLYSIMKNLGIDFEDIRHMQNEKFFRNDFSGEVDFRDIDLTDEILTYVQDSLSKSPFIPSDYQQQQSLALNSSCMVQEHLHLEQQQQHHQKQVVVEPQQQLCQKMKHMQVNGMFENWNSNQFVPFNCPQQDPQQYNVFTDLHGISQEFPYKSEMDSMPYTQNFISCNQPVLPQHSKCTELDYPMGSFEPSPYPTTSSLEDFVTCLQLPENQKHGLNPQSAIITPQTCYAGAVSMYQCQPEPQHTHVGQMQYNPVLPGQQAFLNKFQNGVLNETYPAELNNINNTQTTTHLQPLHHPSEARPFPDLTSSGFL
Procedure, shortened: (§1)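 Huh7 hepatoma cells in DMEM with 10% FBS at 37 °C, seeded 2.75 × 10^5 per well the day before. Exposed 24 h to 10 μM or 0.5 μM compound, 0.1% final DMSO, against DMSO-only mock. RT-qPCR with 18S rRNA normalisation; fold change by 2–ΔΔCt relative to mock; n = 5; unpaired two-tailed t-test, p < 0.05.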

CYP1A1 (via AhR) [2] = target: T2, CYP1A1 (via AhR) (Homo sapiens, UniProt P35869); experiment: Agonist activity at AhR in human HuH7 cells assessed as increase in CYP1A1 expression at 0.5 uM after 24 hrs by microarray analysis relative to control; type: ADME, cell-based; conditions: read-out: FC
T2 sequence (P35869 whole entry): T1 sequence (P35869 whole entry)
Procedure, shortened: (§2)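 Transcriptome screen in Huh7 cells seeded 2.75 × 10^5 per well and treated 24 h with 10 μM or 0.5 μM compound (0.1% final DMSO) or DMSO mock. RNA isolated by column kit and profiled on microarray; expression given as fold change versus mock.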

A549 [3] = experiment: Effect on AhR expression in human A549 cells at 0.5 uM after 24 hrs by qRT-PCR analysis; type: ADME, cell-based; conditions: a549, 24 h
Procedure, shortened: (§3)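 A549 lung carcinoma cells grown at 37 °C in DMEM with 10% FBS, seeded 2.75 × 10^5 per well one day ahead. Treated 24 h with 10 μM or 0.5 μM compound in 0.1% final DMSO; mock was DMSO only. RNA then analysed by RT-qPCR, normalised to 18S rRNA, 2–ΔΔCt fold change vs mock; n = 3; two-tailed unpaired t-test, p < 0.05.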

[4] = target: T1, Aryl hydrocarbon receptor; experiment: Agonist activity at AhR in human HuH7 cells after 24 hrs by renilla luciferase reporter gene assay; type: cell-based
Procedure, shortened: (§4)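 Huh7 cells seeded 20 000 per well, next day co-transfected with XRE-driven firefly luciferase (pGL4.43 luc2P/XRE) and Renilla plasmids by lipofection. A day later treated 24 h at 0.1, 0.5, 5 or 10 μM, 1% final DMSO, then lysed. Luciferase read in technical triplicate; signal normalised to Renilla and to DMSO vehicle.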

A549 [5] = experiment: Effect on XAP2 expression in human A549 cells at 0.5 uM after 24 hrs by qRT-PCR analysis; type: ADME, cell-based; conditions: a549, 24 h; procedure, shortened: as §3
[6] = target: T1, Aryl hydrocarbon receptor; experiment: Agonist activity at AhR in human A549 cells assessed as increase in CYP1A1 expression at 0.5 uM after 24 hrs by RT-qPCR analysis; type: ADME, cell-based; conditions: a549, 24 h; procedure, shortened: as §3
Huh-7 [7] = experiment: Cytotoxicity against human HuH7 cells assessed as reduction in metabolic activity after 24 hrs by MTT assay; type: ADME, cell-based; conditions: Huh-7, 24 h
Procedure, shortened: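 Huh7 cells seeded 10 000 per well, next day given serial dilutions of 0.012–200 μM (2% final DMSO) for 24 h. After a PBS wash, cells incubated 3 h with MTT at 2.5 mg mL–1; crystals dissolved in DMSO, absorbance read at 562 nm and normalised to mock; EC50 from dose–response curve.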

Huh-7 [8] = experiment: Effect on AhR expression in human HuH7 cells at 0.5 uM after 24 hrs by qRT-PCR analysis; type: ADME, cell-based; conditions: huh-7, 24 h; procedure, shortened: as §1
[9] = target: T1, Aryl hydrocarbon receptor; experiment: Agonist activity at AhR in human A549 cells assessed as increase in CYP1B1 expression at 0.5 uM after 24 hrs by RT-qPCR analysis; type: ADME, cell-based; conditions: a549, 24 h; procedure, shortened: as §3
[10] = target: T1, Aryl hydrocarbon receptor; experiment: Agonist activity at AhR in human A549 cells assessed as increase in UGT1A expression at 0.5 uM after 24 hrs by RT-qPCR analysis; type: ADME, cell-based; conditions: a549, 24 h; procedure, shortened: as §3
CYP1B1 (via AhR) [11] = target: T3, CYP1B1 (via AhR) (Homo sapiens, UniProt P35869); experiment: Agonist activity at AhR in human HuH7 cells assessed as increase in CYP1B1 expression at 0.5 uM after 24 hrs by microarray analysis relative to control; type: ADME, cell-based; conditions: read-out: FC; procedure, shortened: as §2
T3 sequence (P35869 whole entry): T1 sequence (P35869 whole entry)

[12] = target: T1, Aryl hydrocarbon receptor; experiment: Agonist activity at AhR in human HuH7 cells assessed as effect on GSTA1 expression at 0.5 uM after 24 hrs by qRT-PCR analysis; type: cell-based; procedure, shortened: as §1
Huh-7 [13] = experiment: Effect on XAP2 expression in human HuH7 cells at 0.5 uM after 24 hrs by qRT-PCR analysis; type: ADME, cell-based; conditions: huh-7, 24 h; procedure, shortened: as §1
[14] = target: T1, Aryl hydrocarbon receptor; experiment: Agonist activity at AhR in human HuH7 cells assessed as increase in UGT1A expression at 0.5 uM after 24 hrs by RT-qPCR analysis; type: ADME, cell-based; procedure, shortened: as §1
[15] = target: T1, Aryl hydrocarbon receptor; experiment: Agonist activity at AhR in human HuH7 cells assessed as increase in UGT1A expression at 10 uM after 24 hrs by RT-qPCR analysis; type: ADME, cell-based; procedure, shortened: as §1
[16] = target: T1, Aryl hydrocarbon receptor; experiment: Agonist activity at AhR in human HuH7 cells assessed as increase in CYP1B1 expression at 10 uM after 24 hrs by RT-qPCR analysis; type: ADME, cell-based; procedure, shortened: as §1
[17] = target: T1, Aryl hydrocarbon receptor; experiment: Agonist activity at AhR in human A549 cells assessed as increase in UGT1A expression at 10 uM after 24 hrs by RT-qPCR analysis; type: ADME, cell-based; conditions: a549, 24 h; procedure, shortened: as §3
[18] = target: T1, Aryl hydrocarbon receptor; experiment: Agonist activity at AhR in human A549 cells assessed as increase in ALDH3A1 expression at 10 uM after 24 hrs by q-RT-PCR analysis; type: cell-based; conditions: a549, 24 h; procedure, shortened: as §3
CYP1A1 (via AhR) [19] = target: T2, CYP1A1 (via AhR); experiment: Agonist activity at AhR in human HuH7 cells assessed as increase in CYP1A1 expression at 10 uM after 24 hrs by microarray analysis relative to control; type: ADME, cell-based; conditions: read-out: FC; procedure, shortened: as §2
[20] = target: T1, Aryl hydrocarbon receptor; experiment: Agonist activity at AhR in human HuH7 cells assessed as reduction in ALDH3A1 expression at 10 uM after 24 hrs by q-RT-PCR analysis relative to control; type: cell-based; procedure, shortened: as §1
[21] = target: T4, AhR (aryl hydrocarbon receptor) (Homo sapiens, UniProt P35869); experiment: Agonist activity at AhR in human HuH7 cells at 10 uM after 24 hrs by renilla luciferase reporter gene assay relative to control; type: cell-based; conditions: read-out: FC; procedure, shortened: as §4
T4 sequence (P35869 whole entry): T1 sequence (P35869 whole entry)

[22] = target: T1, Aryl hydrocarbon receptor; experiment: Agonist activity at AhR in human HuH7 cells assessed as effect on GSTA1 expression at 10 uM after 24 hrs by qRT-PCR analysis; type: cell-based; procedure, shortened: as §1
CYP1B1 (via AhR) [23] = target: T3, CYP1B1 (via AhR); experiment: Agonist activity at AhR in human HuH7 cells assessed as increase in CYP1B1 expression at 10 uM after 24 hrs by microarray analysis relative to control; type: ADME, cell-based; conditions: read-out: FC; procedure, shortened: as §2

For `O=C1Nc2ccccc2/C1=C\c1nnc2ccccc2c1Cl`, the Activity [1] was “Active”, the fold induction at 24 h, 0.5 µM (CYP1A1 (via AhR) [2]) was 3.28 and the Activity (A549 [3]) was “Not Active”. The Activity [4] was “Dose-dependent effect”, the Activity (A549 [5]) was “Not Active” and the Activity [6] was “Active”. For the same compound, the EC50 (Huh-7 [7]) was 9.6 µM, the Activity (Huh-7 [8]) was “Not Active” and the Activity [9] was “Active”. The Activity [10] was “Active”, the fold induction at 24 h, 0.5 µM (CYP1B1 (via AhR) [11]) was 1.35 and the Activity [12] was “Not Active”. For the same compound, the Activity (Huh-7 [13]) was “Not Active” and the Activity [14] was “Active”.

With `O=C1Nc2ccccc2/C1=C/c1nc2ccccc2c(=O)[nH]1` the Activity [15] was “Active”, the Activity [4] was “Dose-dependent effect” and the Activity [16] was “Active”. For the same compound, the Activity [17] was “Active”, the Activity [18] was “Active” and the EC50 (Huh-7 [7]) was 31.3 µM. The fold induction at 24 h, 10 µM (CYP1A1 (via AhR) [19]) was 10.5, the “fold change (FC)” value [20] was 0.65 and the fold induction at 24 h, 10 µM [21] was at most 17. For the same compound, the Activity [22] was “Not Active” and the fold induction at 24 h, 10 µM (CYP1B1 (via AhR) [23]) was 8.6.
